What was measured:
MCF7 [1] = experiment: Antiproliferative activity against human MCF7 cells assessed as inhibition of cell proliferation incubated for 48 hrs by CCK8 assay; type: functional, cell-based; details: MCF7, 48 h
Summary of the method: (§1)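 Human A549 lung, Hela cervical, Bel-7402 hepatocellular and MCF-7 breast cancer cells, plus mouse embryo fibroblast NIH3T3, tested for anti-proliferative activity by CCK-8 assay. For the matrine combination tests, the chalcone and matrine were used at a 1:1 molar ratio; values given as IC50.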

[2] = Antiproliferative activity against human Bel7402 cells assessed as inhibition of cell proliferation incubated for 48 hrs in presence of matrine by CCK8 assay; type: functional, cell-based; details: Bel-7402, 48 h; summary of the method: as §1
MCF7 [3] = experiment: Antiproliferative activity against human MCF7 cells assessed as inhibition of cell proliferation incubated for 48 hrs in presence of matrine by CCK8 assay; type: functional, cell-based; details: MCF7, 48 h; summary of the method: as §1
[4] = Antiproliferative activity against mouse NIH/3T3 cells assessed as inhibition of cell proliferation incubated for 48 hrs by CCK8 assay; type: cell-based; details: NIH3T3, 48 h; summary of the method: as §1
HeLa [5] = experiment: Antiproliferative activity against human HeLa cells assessed as inhibition of cell proliferation incubated for 48 hrs in presence of matrine by CCK8 assay; type: functional, cell-based; summary of the method: as §1
HeLa [6] = experiment: Antiproliferative activity against human HeLa cells assessed as inhibition of cell proliferation incubated for 48 hrs by CCK8 assay; type: functional, cell-based; summary of the method: as §1
A549 [7] = experiment: Antiproliferative activity against human A549 cells assessed as inhibition of cell proliferation incubated for 48 hrs by CCK8 assay; type: functional, cell-based; details: A549, 48 h; summary of the method: as §1
A549 [8] = experiment: Antiproliferative activity against human A549 cells assessed as inhibition of cell proliferation incubated for 48 hrs in presence of matrine by CCK8 assay; type: functional, cell-based; details: A549, 48 h; summary of the method: as §1
A549 [9] = experiment: Induction of apoptosis in human A549 cells at 15 to 50 uM incubated for 24 hrs by Annexin V-FITC/propidium iodide double staining based flow cytometry; type: functional
Summary of the method: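 A549 cells exposed for 24 h at three concentrations alongside a 0.1% DMSO control. Cells double-stained with Annexin V-FITC/propidium iodide and analysed by flow cytometry. Early apoptosis was read from the lower-right quadrant and late apoptosis from the upper-right, and both were summed. Done in triplicate, with statistics compared to control.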

[10] = Antiproliferative activity against human Bel7402 cells assessed as inhibition of cell proliferation incubated for 48 hrs by CCK8 assay; type: functional, cell-based; details: Bel-7402, 48 h; summary of the method: as §1

IC50 (MCF7 [3]) [µM] | IC50 (HeLa [5]) [µM] | IC50 (A549 [8]) [µM] | Structure (SMILES) | IC50 (MCF7 [1]) [µM] | IC50 [2] [µM] | IC50 [4] [µM] | IC50 (HeLa [6]) [µM] | IC50 (A549 [7]) [µM] | Activity (A549 [9]) [%] | IC50 [10] [µM]
> 50 | > 50 | > 50 | C#CCOc1ccc(C(=O)/C=C/c2ccccc2)c(O)c1 | > 50 | > 50 | 66.6 | > 50 | > 50 |  | 
 |  |  | O=C1CCC[C@@H]2[C@H]3CCCN4CCC[C@@H](CN12)[C@@H]34 [MATRINE] | > 50 |  |  | > 50 | > 50 | 28.4 | > 50

Source: ChEMBL document CHEMBL3425481, “Design, synthesis and anticancer activity of matrine-1H-1,2,3-triazole-chalcone conjugates” (Bioorg Med Chem Lett, 2015)
